Variants at the floor of the assay were thinned out.
B1: tRNA (parent)
chain: GUUCCGUUGGCGUAAUGGUAACGCGUCUCCCUCCUAAGGAGAAGACUGCGGGUUCGAGUCCCGUACGGAACG

Variants of: B1
Test: yeast fitness relative to wild type (ratio to wild type); higher = fitter; tRNA-Arg(CCU), competitive growth, 37 C, YPD
Method in brief: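 Start and end populations of a pooled competition were compared by 100-nucleotide paired-end sequencing of gene amplicons. The Saccharomyces cerevisiae strains carried tRNA-Arg(CCU) gene variants at the native genomic locus, synthesised with a 3% per-site mutation rate at 69 sites, and competed in YPD at 37°C for 24 hours in six parallel replicates. Darwinian fitness relative to wild type was based on the change in genotype frequencies. Genotypes required ≥ 100 starting reads, and estimates < 0.5 were set to 0.5.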

Point of comparison: GUUCCGUUGGCGUAAUGGUAACGCGUCUCCCUCCUAAGGAGUAGACUGCGGGUUCGAGUCCCGUGGGAAACG [A42U A65G C66G G68A], yeast fitness 0.551. Against it:
- GUUCCGUUGGCGUAAUGGUAACGCGUCUCCCUCCUAAGGAGGAGACUGCGGGUUCAAGUCCCGUACGGAACG [A42G G56A] — higher, 0.87
- GUUCCGUUGGCGUAAUGGUAACGCGUCUCCCUCCUAAGGAGGAGACUGCGGGUUCGAAUCCCGUACGGAACG [A42G G58A] — higher, 0.879
- GUUCCGUUGGCGUAAUGGUAACGCGUCUCCCUCCUAAGGAGGAGACUGCGGGUUCGACUCCCGUACGGAUCG [A42G G58C A70U] — higher, 0.748
- GUUCCGUUGGCGUAAUGGUAACGCGUCUCCCUCCUAAGGAGGAGACUGCGGGUUCGAGUCCCGUACUGAACG [A42G G67U] — higher, 0.633
- GUUCCGUUGGCGUAAUGGUAACGCGUCUCCCUCCUAAGGAGGAGACUGCGGGUUCGAGUCCCGUACGCGACG [A42G G68C A69G] — higher, 0.563
- GUUCCGUUGGCGUAAUGGUAACGCGUCUCCCUCCUAAGGAGGAGACAGCGGGUUCGAGUCCCGUACGGAACG [A42G U47A] — higher, 0.785
- GUUCCGUUGGCGUAAUGGUAACGCGUCUCCCUCCUAAGGAGGAGACUGCGGGUACGAGACCCGUACGGAACG [A42G U54A U59A] — lower, 0.541
- GUUCCGUUGGCGUAAUGGUAACGCGUCUCCCUCCUAAGGAGGAGACUGCGGGUGCGAGUCCCGUACGGAACG [A42G U54G] — higher, 0.562
- GUUCCGUUGGCGUAAUGGUAACGCGUCUCCCUCCUAAGGAGGAGACUGCGGGUUCGAGACCCGUACGGAACG [A42G U59A] — higher, 0.939
- GUUCCGUUGGCGUAAUGGUAACGCGUCUCCCUCCUAAGGAGGAGACUGCGGGUUCGAGCCCCGUACGGAACG [A42G U59C] — higher, 0.714
- GUUCCGUUGGCGUAAUGGUAACGCGUCUCCCUCCUAAGGAGGAGACUGCGGGUUCGAGCCUCGUACGGAACG [A42G U59C C61U] — lower, 0.502
- GUUCCGUUGGCGUAAUGGUAACGCGUCUCCCUCCUAAGGAGUAGACUGCGGGUUCGAGUCCCGUACGGAACG [A42U] — higher, 0.978
- GUUCCGUUGGCGUAAUGGUAACGCGUCUCCCUCCUAAGGAGUCGACUGGGGGUUCGAGUCCCGUCCGGAACG [A42U A43C C49G A65C] — lower, ≤ 0.5
- GUUCCGUUGGCGUAAUGGUAACGCGUCUCCCUCCUAAGGAGUGGACUGCGGGUUCGAGUCCCGUACGGAACG [A42U A43G] — higher, 0.88
- GUUCCGUUGGCGUAAUGGUAACGCGUCUCCCUCCUAAGGAGUGGACUCCGGGAUCGAGUCCCGUUCGGACCG [A42U A43G G48C U53A A65U A70C] — lower, ≤ 0.5
- GUUCCGUUGGCGUAAUGGUAACGCGUCUCCCUCCUAAGGAGUUGACUGCGGGUUCGGGUCCCGUACGGAACG [A42U A43U A57G] — lower, 0.534
- GUUCCGUUGGCGUAAUGGUAACGCGUCUCCCUCCUAAGGAGUAGGCUGCGGGUUCGAGUCCCGUACGGAACG [A42U A45G] — higher, 0.918
- GUUCCGUUGGCGUAAUGGUAACGCGUCUCCCUCCUAAGGAGUAGUCUGCGGGUUCGAGUCCCGUACGGAACG [A42U A45U] — higher, 1.09
- GUUCCGUUGGCGUAAUGGUAACGCGUCUCCCUCCUAAGGAGUAGUCUGGGGGAUCGAGUCCCGUACGGAACG [A42U A45U C49G U53A] — lower, ≤ 0.5
- GUUCCGUUGGCGUAAUGGUAACGCGUCUCCCUCCUAAGGAGUAGUCUGCGGGUUCGAGUUCCGUCCGGAACG [A42U A45U C60U A65C] — lower, ≤ 0.5
- GUUCCGUUGGCGUAAUGGUAACGCGUCUCCCUCCUAAGGAGUAGACUGCGGGUUCGCGUCCCGUACGGAACG [A42U A57C] — higher, 0.681
- GUUCCGUUGGCGUAAUGGUAACGCGUCUCCCUCCUAAGGAGUAGACUGCGGGUUCGCGUCCCGUUCGGAACG [A42U A57C A65U] — higher, 0.589
- GUUCCGUUGGCGUAAUGGUAACGCGUCUCCCUCCUAAGGAGUAGACUGCGGGUUCGGGUCCCGUACGGAACG [A42U A57G] — higher, 0.905
- GUUCCGUUGGCGUAAUGGUAACGCGUCUCCCUCCUAAGGAGUAGACUGCGGGUUCGGAUCCCGUACGGAUCG [A42U A57G G58A A70U] — lower, ≤ 0.5
- GUUCCGUUGGCGUAAUGGUAACGCGUCUCCCUCCUAAGGAGUAGACUGCGGGUUCGAGUCCCGUACGGCACG [A42U A69C] — higher, 0.959
- GUUCCGUUGGCGUAAUGGUAACGCGUCUCCCUCCUAAGGAGUAGACUGCGGGUUCGAGUCCCGUACGGGACG [A42U A69G] — higher, 1.11
- GUUCCGUUGGCGUAAUGGUAACGCGUCUCCCUCCUAAGGAGUAGAGUGCGGCUUCGAGUCCAGUACGGAACG [A42U C46G G52C C62A] — lower, ≤ 0.5
- GUUCCGUUGGCGUAAUGGUAACGCGUCUCCCUCCUAAGGAGUAGAUUGCGGGUUCGAGUCCCGUACGGCACG [A42U C46U A69C] — higher, 0.9
- GUUCCGUUGGCGUAAUGGUAACGCGUCUCCCUCCUAAGGAGUAGACUGGGGGUUAGAGUCCCGUACGGAACG [A42U C49G C55A] — lower, ≤ 0.5
- GUUCCGUUGGCGUAAUGGUAACGCGUCUCCCUCCUAAGGAGUAGACUGUAGGUUCGAGUCCCGUACGGAACG [A42U C49U G50A] — higher, 0.651
- GUUCCGUUGGCGUAAUGGUAACGCGUCUCCCUCCUAAGGAGUAGACUGUGAGUUCGAGUCCCGUACGGAACG [A42U C49U G51A] — higher, 0.665
- GUUCCGUUGGCGUAAUGGUAACGCGUCUCCCUCCUAAGGAGUAGACUGCGGGUUUGAGUCCCGUACGGAACG [A42U C55U] — higher, 0.709
- GUUCCGUUGGCGUAAUGGUAACGCGUCUCCCUCCUAAGGAGUAGACUGCGGGUUUGAGUCCCGUAUGGAACG [A42U C55U C66U] — lower, ≤ 0.5
- GUUCCGUUGGCGUAAUGGUAACGCGUCUCCCUCCUAAGGAGUAGACUGCGGGUUCGAGUCGCGUUCGGAACG [A42U C61G A65U] — lower, ≤ 0.5
- GUUCCGUUGGCGUAAUGGUAACGCGUCUCCCUCCUAAGGAGUAGACUGCGGGUUCGAGUCUCGUACGGAACG [A42U C61U] — higher, 0.827
- GUUCCGUUGGCGUAAUGGUAACGCGUCUCCCUCCUAAGGAGUAGACUGCGGGUUCGAGUCUCGUACGGACCG [A42U C61U A70C] — higher, 0.709
- GUUCCGUUGGCGUAAUGGUAACGCGUCUCCCUCCUAAGGAGUAGACUGCGGGUUCGAGUCUUGUACGGAACG [A42U C61U C62U] — higher, 0.612

— the RNAGym collection of RNA variant scans (doi:10.1126/science.aae0568)
